Assay results pooled from the literature.
Protocols differ between the studies behind these lines.
CHEK1: Serine/threonine-protein kinase Chk1 (CHEK1, Homo sapiens, UniProt O14757)
PPARG: Peroxisome proliferator-activated receptor gamma (PPARG, Homo sapiens, UniProt P37231)
GLP1R: Glucagon-like peptide 1 receptor (GLP1R, Homo sapiens, UniProt P43220)

| Structure (SMILES) | target | assay | conditions | endpoint | result |
| --- | --- | --- | --- | --- | --- |
| COC(=O)Cc1ccc2c(c1)NC(=O)c1cc(C)c(-c3ccc([N+](=O)[O-])c(OC)c3)cc1N2 | CHEK1 | enzyme activity, inhibitor |  | IC50 | 49.4 nM |
| CCN(CC)Cc1ccc2cc(COC(=O)Nc3ccc(C(=O)NO)cc3)ccc2c1 | Histone deacetylase 5 (HDAC5, Homo sapiens, UniProt Q9UQL6) | cell-free assay |  | Kd | > 30200 nM |
| COc1cc(-c2ccc3c(c2)Nc2ccc(OCCN4CCOCC4)cc2NC3=O)ccc1[N+](=O)[O-] | CHEK1 | enzyme activity, inhibitor |  | IC50 | 24.5 nM |
| CC(C)(Oc1ccc(CCNC(=O)c2ccc(Cl)cc2)cc1)C(=O)O | PPARG | binding, ITC |  | Kd | 30300 nM |
| Cc1ccc(-c2ccc(F)cc2COc2ccc(CCC(=O)O)cc2)cc1 | PPARG | reporter gene, agonist, luciferase |  | EC50 | > 100000 nM |
| CSCC[C@H](NC(=O)[C@H](CCC(=O)O)NC(=O)[C@@H]1CCCN1C(=O)[C@@H](NC(=O)[C@@H]1CCCN1)[C@@H](C)O)C(=O)N[C@@H](CCCNC(=N)N)C(=O)N[C@@H](CCC(=O)O)C(=O)N[C@@H](CCCCN)C(=O)N[C@@H](CC(C)C)C(=O)N[C@H]1CSSC[C@@H]2NC(=O)[C@@H](NC(=O)[C@H](Cc3ccc(O)cc3)NC(=O)[C@H](CCCNC(=N)N)NC(=O)[C@H](C)NC(=O)[C@@H]3CCCN3C(=O)[C@H](CC(N)=O)NC(=O)[C@@H](NC(=O)[C@H](C)NC(=O)[C@H](C)NC(=O)[C@H](C)N)[C@@H](C)O)CSSC[C@H](NC(=O)CNC(=O)[C@H](CO)NC(=O)[C@H](CC(C)C)NC2=O)C(=O)N[C@@H]([C@@H](C)O)C(=O)N[C@@H](CCC(N)=O)C(=O)N[C@@H](CCC(N)=O)C(=O)N[C@@H](CC(=O)O)C(=O)N[C@@H](CC(C)C)C(=O)N[C@@H](CC(C)C)C(=O)N[C@@H]([C@@H](C)O)C(=O)N[C@@H](CC(C)C)C(=O)N[C@H](C(=O)N2CCC[C@H]2C(=O)N[C@@H](Cc2ccc(O)cc2)C(=O)O)CSSC[C@@H](C(=O)NCC(=O)NCC(=O)N2CCC[C@H]2C(=O)N[C@@H](CCCNC(=N)N)C(=O)N[C@@H](Cc2c[nH]c3ccccc23)C(=O)N[C@@H](CO)C(=O)N[C@H](C(=O)N[C@@H](CCC(=O)O)C(=O)N[C@@H](C)C(=O)O)[C@@H](C)O)NC(=O)[C@H](C(C)C)NC(=O)[C@H](CCCNC(=N)N)NC(=O)[C@H](C(C)C)NC(=O)[C@H](CC(C)C)NC(=O)[C@H](C)NC(=O)[C@H](CCCNC(=N)N)NC(=O)[C@H](C(C)C)NC(=O)[C@H](Cc2ccccc2)NC(=O)[C@H](Cc2c[nH]cn2)NC(=O)[C@H](Cc2c[nH]cn2)NC(=O)CNC1=O | Relaxin receptor 2 (RXFP2, Homo sapiens, UniProt Q8WXD0) | cAMP, agonist |  | EC50 | 0.0166 nM |
| Cc1cc2nc3c(=O)[nH]c(=O)nc-3n(C[C@H](O)[C@H](O)[C@H](O)COP(=O)(O)OP(=O)(O)OC[C@H]3O[C@@H](n4cnc5c(N)ncnc54)[C@H](O)[C@@H]3O)c2cc1C | YTH domain-containing family protein 2 (YTHDF2, Homo sapiens, UniProt Q9Y5A9) | binding | lysate | Kd | 62 nM |
| CCOCc1nc(O)c(-c2nnc(Cc3ccc(Cl)cn3)o2)c(O)c1-c1c(OC)cccc1OC | Apelin receptor (Rattus norvegicus, UniProt Q9JHG3) | cAMP, agonist |  | EC50 | 0.02 nM |
| CC[C@H](C)[C@H](NC(=O)[C@H](CC(=O)O)NC(=O)[C@H](CO)NC(=O)[C@@H](NC(=O)[C@H](Cc1ccccc1)NC(=O)[C@@H](NC(=O)CNC(=O)[C@H](CC(=O)O)NC(=O)[C@H](C)NC(=O)[C@@H](N)Cc1c[nH]cn1)[C@@H](C)O)[C@@H](C)O)C(=O)N[C@@H](CC(N)=O)C(=O)N[C@@H](CCCCN)C(=O)N[C@H](C(=O)N[C@@H](CC(C)C)C(=O)N[C@@H](CC(=O)O)C(=O)N[C@@H](CC(=O)O)C(=O)N[C@@H](CCSC)C(=O)N[C@@H](C)C(=O)N[C@@H](C)C(=O)N[C@@H](CCCCN)C(=O)N[C@@H](CCC(=O)O)C(=O)N[C@@H](Cc1ccccc1)C(=O)N[C@@H](CC(C)C)C(=O)N[C@@H](CCCCN)C(=O)N[C@@H](Cc1c[nH]c2ccccc12)C(=O)N[C@@H](CC(C)C)C(=O)N[C@H](C(=O)N[C@@H](CC(N)=O)C(=O)N[C@H](C(=O)N[C@@H](CCCCN)C(=O)N[C@H](C(=O)N[C@H](C(=O)N[C@@H](CCC(N)=O)C(=O)O)[C@@H](C)O)C(C)C)[C@@H](C)O)[C@@H](C)CC)[C@@H](C)CC | GLP1R | reporter gene, agonist, luciferase |  | EC50 | 2.79 nM |
| CCCCc1nc2c(o1)c(N)nc1ccccc12 | Toll-like receptor 8 (TLR8, Homo sapiens, UniProt Q9NR97) | reporter gene, agonist |  | EC50 | 12500 nM |
| c1ccc2c(Oc3nc(Nc4ccc(N5CCOCC5)cc4)c4ncn(C5CCCCC5)c4n3)cccc2c1 | Protein smoothened (SMO, Homo sapiens, UniProt Q99835) | GTPγS binding, agonist, radiometric | cell membranes | EC50 | 229 nM |
| COc1cc(-c2ccc3c(c2)Nc2ccc(NC(N)=O)cc2NC3=O)ccc1[N+](=O)[O-] | CHEK1 | enzyme activity, inhibitor |  | IC50 | 6.41 nM |
| CC1(C)C=Cc2c(ccc3c2OC[C@@H](c2ccc(O)cc2O)C3)O1 | PPARG | binding, ITC |  | Kd | 14600 nM |
| COC(=O)Cc1ccc2c(c1)NC(=O)c1ccc(-c3cc(OC)ncc3C)cc1N2 | CHEK1 | enzyme activity, inhibitor |  | IC50 | 7.79 nM |
| CCCCCCCC/C=C\CCCCCCCC(=O)O[C@H](CC(=O)[O-])C[N+](C)(C)C | Pantothenate kinase 3 (PANK3, Homo sapiens, UniProt Q9H999) | enzyme activity, inhibitor, radiometric |  | EC50 | 600 nM |
| CCOC(=O)CCCCCOc1ccc(Cl)cc1NC(=O)Nc1cnc(C#N)cn1 | CHEK1 | enzyme activity, inhibitor |  | IC50 | 380 nM |
| CC[C@H](C)[C@H](NC(=O)[C@H](Cc1ccccc1)NC(=O)[C@H](CCC(=O)O)NC(=O)[C@H](CCCCN)NC(=O)[C@H](C)NC(=O)[C@H](C)NC(=O)[C@H](CCC(N)=O)NC(=O)CNC(=O)[C@H](CCC(=O)O)NC(=O)[C@H](CC(C)C)NC(=O)[C@H](Cc1ccc(O)cc1)NC(=O)[C@H](CO)NC(=O)[C@H](CO)NC(=O)[C@@H](NC(=O)[C@H](CC(=O)O)NC(=O)[C@H](CO)NC(=O)[C@@H](NC(=O)[C@H](Cc1ccccc1)NC(=O)[C@@H](NC(=O)CNC(=O)[C@H](CCC(=O)O)NC(=O)[C@H](C)NC(=O)[C@H](Cc1c[nH]cn1)NC[C@H](C)N)[C@@H](C)O)[C@@H](C)O)C(C)C)C(=O)N[C@@H](C)C(=O)N[C@@H](Cc1c[nH]c2ccccc12)C(=O)N[C@@H](CC(C)C)C(=O)N[C@H](C(=O)N[C@@H](CCCCN)C(=O)NCC(=O)N[C@@H](CCCNC(=N)N)C(N)=O)C(C)C | GLP1R | reporter gene, agonist, luciferase |  | EC50 | 0.00251 nM |
